Test results: paper PMC5268740 (New journal of chemistry = Nouveau journal de chimie, 2016)
“And” between values parts separate entries of the source, which are not always exact repeats. Equal entries are not always repeated.

How the values were obtained:
Type in all cases: physicochemical
[1] = Absorption spectroscopy of bacteriochlorins; conditions: for Bmax abs / IQy/IB / Qy abs / Qy abs fwhm / ∑Qy/∑B: room temperature; for bathochromic shift in the Qy band relative to that for B2: in DMF or water
[2] = Fluorescence emission spectroscopy of bacteriochlorins; conditions: for Qy em / Qy em fwhm: room temperature
In short: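 Absorption and fluorescence spectra were recorded at room temperature in DMF and in […] water (one analogue in DMSO). The Qy/B ratio is the ratio of integrated Qy to integrated B absorption intensity. The Stokes shift is the Qy fluorescence maximum minus the Qy absorption peak.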

[3] = Excited-state photophysical properties; conditions: for Φf (fluorescence quantum yield) / Φisc (intersystem crossing yield) / τS (lifetime of lowest singlet excited state) / kf^−1 / kic^−1 / kisc^−1 / Φic (internal conversion yield): room temperature; for kf^−1 / kic^−1 / kisc^−1: kx = Φx/τS; for Φic (internal conversion yield): Φic = 1 - Φf - Φisc
[4] = Water solubility / aggregation by absorption versus concentration in water; conditions: neat deionized water, 1000-fold concentration range (∼200–700 µM to ∼0.20–0.70 µM)
In short: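 Absorption spectra were taken in neat deionized water over a ~1000-fold concentration range (~200–700 µM to ~0.20–0.70 µM). Pathlength was changed reciprocally ([…]), and spectra were normalized at the Qy band. Concentration was calculated from absorbance in the 1-cm cuvette assuming ε(Qy) = 120,000 M−1cm−1.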

| Substance | Bmax abs ([1]; DMF) | IQy/IB ([1]; DMF) | Qy abs ([1]; DMF) | Qy abs fwhm ([1]; DMF) | ∑Qy/∑B ([1]; DMF) | Bmax abs ([1]; water with 5% DMF as cosolvent) | IQy/IB ([1]; water with 5% DMF as cosolvent) | Qy abs ([1]; water with 5% DMF as cosolvent) | Qy abs fwhm ([1]; water with 5% DMF as cosolvent) | ∑Qy/∑B ([1]; water with 5% DMF as cosolvent) | Qy em ([2]; DMF) | Qy em fwhm ([2]; DMF) | Qy em ([2]; water with 5% DMF as cosolvent) | Qy em fwhm ([2]; water with 5% DMF as cosolvent) | Φf (fluorescence quantum yield) ([3]; DMF) | Φisc (intersystem crossing yield) ([3]; DMF) | τS (lifetime of lowest singlet excited state) ([3]; DMF) | kf^−1 ([3]; DMF) | kic^−1 ([3]; DMF) | kisc^−1 ([3]; DMF) | also measured |
| --- | --- | --- | --- | --- | --- | --- | --- | --- | --- | --- | --- | --- | --- | --- | --- | --- | --- | --- | --- | --- | --- |
| 2,12-Bis[3,5-bis(11-methoxy-3,6,9-trioxaundecylamidomethyl)phenyl]-15-(7-carboxy-1-heptyl)-3,13-dimethoxycarbonyl-5-methoxy-8,8,18,18-tetramethylbacteriochlorin [B4] | 377 nm | 0.63 | 754 nm | 30 nm | 0.55 | 368 nm | 0.62 | 753 nm | 32 nm | 0.52 | 760 nm | 31 nm | 759 nm | 33 nm | 0.12 | 0.33 | 3.46 ns | 28 ns | 6 ns | 10 ns | bathochromic shift in the Qy band relative to that for B2 [1]: ~28 nm; Φic (internal conversion yield) ([3]; DMF): 0.55; reduction of Φf in water vs DMF [3]: 71%; Φf (fluorescence quantum yield) ([3]; water with 5% DMF as cosolvent): 0.035; Φisc (intersystem crossing yield) ([3]; water with 5% DMF as cosolvent): 0.31; τS (lifetime of lowest singlet excited state) ([3]; water with 5% DMF as cosolvent): 3.21 ns; kf^−1 ([3]; water with 5% DMF as cosolvent): 92 ns; kic^−1 ([3]; water with 5% DMF as cosolvent): 5 ns; kisc^−1 ([3]; water with 5% DMF as cosolvent): 10 ns; Φic (internal conversion yield) ([3]; water with 5% DMF as cosolvent): 0.65 |
| 2,12-Bis[3,5-bis(3,6,9,12,15,18,21,24-octaoxahexacosanyl-26-amidomethyl)phenyl]-15^2-N-(3-carboxypropyl)-3-methoxycarbonyl-5-methoxy-8,8,18,18-tetramethylbacteriochlorin-13,15-dicarboimide [B5] | 375 nm | 0.78 | 808 nm | 32 nm | 0.50 | 376 nm | 0.50 | 819 nm | 36 nm | 0.38 | 819 nm | 35 nm | 834 nm | 44 nm | 0.13 | 0.29 | 1.7 ns and 1.70 ns | 13 ns | 3 ns | 6 ns | bathochromic shift of the Qy absorption band compared to B4 and II ([1]; DMF and water): ~50 nm; (Stokes) shift of Qy fluorescence maximum from Qy absorption peak ([2]; DMF): 11 nm; (Stokes) shift of Qy fluorescence maximum from Qy absorption peak ([2]; water): 15 nm; difference in kf between the two media (DMF and water) ([3]; DMF versus water): 6.5 fold; Φic (internal conversion yield) ([3]; DMF): 0.58; reduction of Φf in water vs DMF [3]: 87%; Φf (fluorescence quantum yield) ([3]; water with 5% DMF as cosolvent): 0.017; Φisc (intersystem crossing yield) ([3]; water with 5% DMF as cosolvent): 0.08; τS (lifetime of lowest singlet excited state) ([3]; water with 5% DMF as cosolvent): 1.4 ns and 1.40 ns; kf^−1 ([3]; water with 5% DMF as cosolvent): 84 ns; kic^−1 ([3]; water with 5% DMF as cosolvent): 2 ns; kisc^−1 ([3]; water with 5% DMF as cosolvent): 18 ns; Φic (internal conversion yield) ([3]; water with 5% DMF as cosolvent): 0.90; aggregation in water from absorption versus concentration [4]: obvious band broadening indicating some degree of aggregation |
| 3,13-Dimethoxycarbonyl-2,12-bis[3,5-bis(3,6,9,12,15,18,21,24-octaoxahexacosanyl-26-amidomethyl)phenyl]-5-methoxy-8,8,18,18-tetramethylbacteriochlorin [II] | 373 nm | 0.79 | 750 nm | 24 nm | 0.42 | 369 nm | 0.75 | 751 nm | 26 nm | 0.40 | 756 nm | 27 nm | 760 nm | 31 nm | 0.11 | 0.32 | 3.02 ns | 27 ns | 5 ns | 9 ns | bathochromic shift in the Qy band relative to that for B2 [1]: ~25 nm; (Stokes) shift of Qy fluorescence maximum from Qy absorption peak ([2]; water): 8–9 nm; Φic (internal conversion yield) ([3]; DMF): 0.57; reduction of Φf in water vs DMF [3]: 29%; Φf (fluorescence quantum yield) ([3]; water with 5% DMF as cosolvent): 0.078; Φisc (intersystem crossing yield) ([3]; water with 5% DMF as cosolvent): 0.31; τS (lifetime of lowest singlet excited state) ([3]; water with 5% DMF as cosolvent): 2.96 ns; kf^−1 ([3]; water with 5% DMF as cosolvent): 38 ns; kic^−1 ([3]; water with 5% DMF as cosolvent): 5 ns; kisc^−1 ([3]; water with 5% DMF as cosolvent): 10 ns; Φic (internal conversion yield) ([3]; water with 5% DMF as cosolvent): 0.61 |
| 15-[4-(3-Carboxyethyl)phenyl]-3,13-dimethoxycarbonyl-2,12-bis[3,5-bis(3,6,9,12,15,18,21,24-octaoxahexacosanyl-26-amidomethyl)phenyl]-5-methoxy-8,8,18,18-tetramethylbacteriochlorin [B3] | 375 nm | 0.74 | 741 nm | 23 nm | 0.52 | 374 nm | 0.81 | 742 nm | 24 nm | 0.57 | 748 nm | 27 nm | 750 nm | 28 nm | 0.21 | 0.47 | 3.27 ns | 15 ns | 10 ns | 7 ns | bathochromic shift in the Qy band relative to that for B2 [1]: ~16 nm; (Stokes) shift of Qy fluorescence maximum from Qy absorption peak ([2]; water): 8–9 nm; Φic (internal conversion yield) ([3]; DMF): 0.32; reduction of Φf in water vs DMF [3]: 38%; Φf (fluorescence quantum yield) ([3]; water with 5% DMF as cosolvent): 0.13; Φisc (intersystem crossing yield) ([3]; water with 5% DMF as cosolvent): 0.45; τS (lifetime of lowest singlet excited state) ([3]; water with 5% DMF as cosolvent): 3.39 ns; kf^−1 ([3]; water with 5% DMF as cosolvent): 27 ns; kic^−1 ([3]; water with 5% DMF as cosolvent): 8 ns; kisc^−1 ([3]; water with 5% DMF as cosolvent): 8 ns; Φic (internal conversion yield) ([3]; water with 5% DMF as cosolvent): 0.42 |
